Laboratory results published in ChEMBL document CHEMBL1132570, “Synthesis of cytotoxic indenoisoquinoline topoisomerase I poisons” (1999).

Columns and labels:
SF-539 [1] = test: Compound was tested for its cytotoxicity against CNS SF-539 Human cancer cell line; type: functional
Method in brief: (§1)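 GI50 = concentration giving 50% growth inhibition, from a screen of about 55 human cancer cell lines over a 10^-8 to 10^-4 M test range. Values come from two determinations where a population standard deviation is shown, otherwise from single determinations.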

SN12C = test: In vitro cytotoxicity against SN12C (Human renal cancer) cell line.; type: functional; method in brief: as §1
MDA-MB-435 [2] = test: In vitro cytotoxicity against MDA-MB-435 (Human breast cancer) cell line.; type: functional; method in brief: as §1
HOP-62 = test: Cytotoxicity against lung HOP-62 human cancer cell line.; type: functional; method in brief: as §1
OVCAR-3 = test: Cytotoxicity against ovarian OVCAR-3 human cancer cell line.; type: functional; method in brief: as §1
[3] = target: T1, DNA topoisomerase 1 (Homo sapiens) (UniProt P11387); test: The activity was examined against DNA topoisomerase I mediated DNA cleavage using 3'-End-labelled 161 BP plasmid DNA; 0 indicates inactive
T1 sequence (whole entry): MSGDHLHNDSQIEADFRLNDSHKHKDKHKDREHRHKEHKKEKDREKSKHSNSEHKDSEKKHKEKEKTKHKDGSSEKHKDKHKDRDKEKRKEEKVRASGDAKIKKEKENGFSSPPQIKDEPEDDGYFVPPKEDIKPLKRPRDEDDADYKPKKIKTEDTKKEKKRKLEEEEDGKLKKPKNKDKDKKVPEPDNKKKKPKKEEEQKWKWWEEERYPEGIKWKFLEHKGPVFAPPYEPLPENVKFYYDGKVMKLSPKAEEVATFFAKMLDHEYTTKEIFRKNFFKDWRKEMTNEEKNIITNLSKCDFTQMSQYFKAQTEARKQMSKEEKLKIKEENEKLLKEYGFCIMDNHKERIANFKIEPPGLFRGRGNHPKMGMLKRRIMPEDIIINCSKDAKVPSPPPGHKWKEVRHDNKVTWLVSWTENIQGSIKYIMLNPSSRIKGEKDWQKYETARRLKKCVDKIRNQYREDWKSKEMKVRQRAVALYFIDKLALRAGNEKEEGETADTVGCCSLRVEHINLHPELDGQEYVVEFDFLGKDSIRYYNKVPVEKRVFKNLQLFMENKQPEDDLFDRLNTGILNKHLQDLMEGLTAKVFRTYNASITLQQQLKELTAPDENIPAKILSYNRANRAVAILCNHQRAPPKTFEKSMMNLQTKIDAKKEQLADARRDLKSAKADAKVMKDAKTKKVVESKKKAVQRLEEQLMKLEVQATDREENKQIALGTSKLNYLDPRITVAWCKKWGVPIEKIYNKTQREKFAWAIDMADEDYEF
Method in brief: (§2)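 A 161 bp PvuII–HindIII fragment of pBluescript SK(–) was 3'-end-labeled at the HindIII site with [α-32P]dCTP by Klenow fill-in. About 50 000 dpm per reaction was incubated with top1 and drug (0.1–300 μM) at 30 °C for 30 min, then stopped with 0.5% SDS (final). Products were run on 16% polyacrylamide/7 M urea gels at 51 °C and imaged by phosphorimager.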

UACC-62 = test: In vitro cytotoxicity against UACC-62 (Human melanoma) cell line.; type: functional; method in brief: as §1
DU-145 = test: Cytotoxicity against prostate DU-145 human cancer cell line.; type: functional; method in brief: as §1
HCT-116 = test: Cytotoxicity against colon HCT116 human cancer cell line.; type: functional; method in brief: as §1
[4] = target: T1, DNA topoisomerase 1 (Homo sapiens); test: The activity was examined against DNA topoisomerase I mediated DNA cleavage using 3'-End-labelled 161 BP plasmid DNA. 0 indicates inactive; method in brief: as §2
MDA-MB-435 [5] = test: Compound was tested for its cytotoxicity against breast MDA-MB-435 Human cancer cell line; type: functional; method in brief: as §1
[6] = target: T1, DNA topoisomerase 1 (Homo sapiens); test: The activity was examined against DNA topoisomerase I mediated DNA cleavage using 3''-End-labelled 161 BP plasmid DNA.+ indicates between 20 and 50% of the activity of 1 uM camptothecin; method in brief: as §2
[7] = target: T1, DNA topoisomerase 1 (Homo sapiens); test: The activity was examined against DNA topoisomerase I mediated DNA cleavage using 3''-End-labelled 161 BP plasmid DNA. + indicates between 20 and 50% of the activity of 1 uM camptothecin; method in brief: as §2
SF-539 [8] = test: Compound was tested for its cytotoxicity against CNS SF-539 cell line; type: functional; conditions: Homo sapiens; method in brief: as §1
[9] = target: T1, DNA topoisomerase 1 (Homo sapiens); test: The activity was examined against DNA topoisomerase I mediated DNA cleavage using 3''-End-labelled 161 BP plasmid DNA; +/- less than 20% of the activity of 1 uM camptothecin; method in brief: as §2

Structure (SMILES)	GI50 (SF-539 [1])	GI50 (SN12C)	GI50 (MDA-MB-435 [2])	GI50 (HOP-62)	GI50 (OVCAR-3)	Top1 cleavage activity [3]	GI50 (UACC-62)	GI50 (DU-145)	GI50 (HCT-116)	Top1 cleavage activity [4]	GI50 (MDA-MB-435 [5])	Top1 cleavage activity [6]	Top1 cleavage activity [7]	GI50 (SF-539 [8])	Top1 cleavage activity [9]
COc1ccc(-n2c3c(c4cc(OC)c(OC)cc4c2=O)C(=O)c2cc4c(cc2-3)OCO4)cc1	> 100 µM	> 100 µM	> 100 µM	20 µM	> 100 µM	0	> 100 µM	76 µM	> 100 µM	–	–	–	–	–	–
O=C1c2ccccc2-c2oc(=O)c3ccccc3c21	> 100 µM	> 100 µM	> 100 µM	> 100 µM	> 100 µM	–	> 100 µM	> 100 µM	> 100 µM	0	–	–	–	–	–
C=CCN1C(=O)c2cc(OC)c(OC)cc2[C@H]2C(=O)c3cc4c(cc3[C@H]21)OCO4	–	–	–	0.36 µM	1.78 µM	–	0.38 µM	0.77 µM	0.34 µM	0	1.4 µM	–	–	–	–
CCCCn1c2c(c3cc(OC)c(OC)cc3c1=O)C(=O)c1cc3c(cc1-2)OCO3	–	–	> 100 µM	16 µM	78 µM	–	21 µM	16 µM	45 µM	–	–	20-50% of the activity of 1 uM camptothecin	–	–	–
COc1cc2c3c(n(CCCCO)c(=O)c2cc1OC)-c1cc2c(cc1C3=O)OCO2	–	–	10 µM	0.7 µM	3.7 µM	–	0.99 µM	0.36 µM	1.4 µM	–	–	–	20-50% of the activity of 1 uM camptothecin	–	–
CCCCn1c2c(c3ccccc3c1=O)C(=O)c1cc3c(cc1-2)OCO3	9 µM	37 µM	> 100 µM	17 µM	94 µM	–	8.2 µM	38 µM	2.9 µM	–	–	20-50% of the activity of 1 uM camptothecin	–	–	–
Cn1c2c(c3ccccc3c1=O)C(=O)c1cc3c(cc1-2)OCO3	–	> 100 µM	–	22 µM	> 100 µM	–	> 100 µM	> 100 µM	54 µM	–	–	20-50% of the activity of 1 uM camptothecin	–	–	–
O=C(O)CCCn1c2c(c3ccccc3c1=O)C(=O)c1ccccc1-2	–	27 µM	> 100 µM	87 µM	> 100 µM	–	73 µM	48 µM	40 µM	–	–	–	–	–	–
COc1cc2c3c(n(C)c(=O)c2cc1OC)-c1cc(OC)c(OC)c(OC)c1C3=O	–	> 100 µM	–	> 100 µM	> 100 µM	–	55 µM	> 100 µM	> 100 µM	0	> 100 µM	–	–	> 100 µM	–
COc1cc2c3c(n(CCCCCO)c(=O)c2cc1OC)-c1cc2c(cc1C3=O)OCO2	–	–	> 100 µM	8.7 µM	> 100 µM	–	> 100 µM	5.1 µM	> 100 µM	–	–	–	20-50% of the activity of 1 uM camptothecin	–	–
CCN1C(=O)c2cc(OC)c(OC)cc2[C@@H]2[C@H]1c1cc3c(cc1[C@@H]2O)OCO3	> 100 µM	> 100 µM	> 100 µM	> 100 µM	> 100 µM	–	–	> 100 µM	> 100 µM	0	–	–	–	–	–
CC[n+]1cc2cc(OC)c(OC)cc2c2c1-c1cc3c(cc1C2)OCO3	56 µM	2.7 µM	14 µM	22 µM	1.9 µM	–	–	58 µM	13 µM	–	–	–	–	–	–
COC(=O)Cn1c2c(c3ccccc3c1=O)C(=O)c1ccccc1-2	> 100 µM	> 100 µM	> 100 µM	–	> 100 µM	–	> 100 µM	> 100 µM	–	0	–	–	–	–	–
O=C1c2ccccc2-c2c1c1ccccc1c(=O)n2C1CC1	–	> 100 µM	–	61 µM	> 100 µM	–	84 µM	> 100 µM	> 100 µM	0	> 100 µM	–	–	> 100 µM	–
CCn1c2c(c3ccccc3c1=O)C(=O)c1ccccc1-2	–	–	–	–	–	–	–	–	–	0	–	–	–	–	–
COc1cc2c3c(n(C)c(=O)c2cc1OC)-c1cc2c(cc1C3=O)OCO2	41 µM	68 µM	96 µM	1.3 µM	–	–	4.2 µM	37 µM	35 µM	–	–	–	–	–	–
O=C1c2ccccc2-c2c1c1ccccc1c(=O)n2CCCCCO	–	–	41 µM	4.4 µM	93 µM	–	14.3 µM	3.4 µM	3.9 µM	–	–	–	20-50% of the activity of 1 uM camptothecin	–	–
COc1cc2c3c(n(Cc4ccccc4)c(=O)c2cc1OC)-c1cc2c(cc1C3=O)OCO2	–	–	> 100 µM	12 µM	> 100 µM	–	50 µM	4 µM	> 100 µM	–	–	–	–	–	+/-
C=CCn1c2c(c3cc(OC)c(OC)cc3c1=O)C(=O)c1cc3c(cc1-2)OCO3	2.2 µM	2.6 µM	5.2 µM	3.4 µM	6.6 µM	–	–	3.2 µM	2.3 µM	–	–	20-50% of the activity of 1 uM camptothecin	–	–	–
CCCn1c2c(c3ccccc3c1=O)C(=O)c1ccccc1-2	–	–	–	–	–	–	–	–	–	0	–	–	–	–	–
CCN1Cc2cc(OC)c(OC)cc2[C@@H]2[C@H]1c1cc3c(cc1[C@@H]2O)OCO3	50 µM	26 µM	25 µM	30 µM	24 µM	–	–	41 µM	35 µM	0	–	–	–	–	–
